Source: ChEMBL document CHEMBL1142431, “Benzodioxoles: novel cannabinoid-1 receptor inverse agonists for the treatment of obesity” (J Med Chem, 2008)
In brackets after ≈: the same amount, converted by molar mass. Activity calls are given as the source filed them. No cut-off for these calls is given here.

Columns and labels:
Homo sapiens [1] = species: Homo sapiens; experiment: Selectivity for human CB1 receptor over human progesterone receptor
[2] = Selectivity for human CB1 receptor over PCP receptor
[3] = Selectivity for human CB1 receptor over kainate receptor
Homo sapiens [4] = species: Homo sapiens; experiment: Selectivity for human CB1 receptor over human ETB receptor
[5] = Selectivity for human CB1 receptor over CRF1 receptor
[6] = Partition coefficient, log D at pH 6.5; assay type: physicochemical; conditions: octanol/water
[7] = Selectivity for human CB1 receptor over L type calcium channel at diltiazem site
[8] = Selectivity for human CB1 receptor over AMPA receptor
Homo sapiens [9] = species: Homo sapiens; experiment: Selectivity for human CB1 receptor over human ETA receptor
[10] = Selectivity for human CB1 receptor over neuronal N receptor
[11] = Selectivity for human CB1 receptor over L type calcium channel at DHP site
[12] = Permeability from apical to basolateral side of human Caco-2 cell membrane; assay type: ADME, cell-based; conditions: read-out: permeability
Homo sapiens [13] = species: Homo sapiens; experiment: Selectivity for human CB1 receptor over human glucocorticoid receptor
Homo sapiens [14] = species: Homo sapiens; experiment: Selectivity for human CB1 receptor over human dopamine D1 receptor
[15] = Selectivity for human CB1 receptor over K ATP channel
[16] = Selectivity for human CB1 receptor over GABA receptor
[17] = Aqueous solubility at pH 6.5 by lyophilisation solubility assay; assay type: physicochemical
In short: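 Duplicate samples from 10 mM DMSO stock; DMSO evaporated 1 h, residue taken up in 50 mM phosphate buffer pH 6.5, stirred 1 h, shaken 2 h, left overnight. Filtrate and 1/10 dilution read by direct UV or HPLC-UV against four-point calibration; range for MW 500 0-666 µg/mL; >80% dissolved reported as greater-than.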

[18] = Selectivity for human CB1 receptor over 5HTT
[19] = Selectivity for human CB1 receptor over adrenergic alpha-1 receptor
[20] = Selectivity for human CB1 receptor over opiate receptor
Liver microsomes [21] = experiment: Clearance in human liver microsomes; assay type: ADME, Microsome; conditions: microsomes
In short: (§1)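 Test compound at 2 µM incubated with liver microsomes (0.5 mg protein/mL) in 50 mM potassium phosphate pH 7.4 at 37 °C. Reaction started with an NADPH-generating system (glucose-6-phosphate 3.2 mM, NADP 2.6 mM, MgCl2 6.5 mM). Six samples over 30 min, quenched in methanol with internal standard, then LC-MS/MS for substrate depletion. CLint taken from the first-order decay, normalized to protein.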

[22] = Selectivity for human CB1 receptor over DAT
[23] = Selectivity for human CB1 receptor over choline transporter
[24] = Selectivity for human CB1 receptor over androgen receptor
Homo sapiens [25] = species: Homo sapiens; experiment: Selectivity for human CB1 receptor over human bradykinin B2 receptor
[26] = Selectivity for human CB1 receptor over 5HT receptor
Rattus norvegicus [27] = experiment: Reduction in progression of body weight in diet-induced obesity Sprague-Dawley rat model at 3 mg/kg, po for 16 days; assay type: functional, organism-based; design: dose 3 mg/kg
In short: (§2)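 Obese Sprague-Dawley rats (HFD 10 weeks from 3 weeks old, selected as >2 SD above chow controls), n = 9 per group, gavage-adapted 3 days, then dosed daily by gavage at 5:00 p.m. for 16 days in water with 7.5% gelatine and 0.62% NaCl, 2 mL/kg; body weight and food intake recorded daily.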

[28] = Solubility in fed state stimulated intestinal fluid at pH 6.6; assay type: physicochemical; conditions: fed state simulated intestinal fluid
In short: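 Excess compound (about 1-2 mg) was placed in about […] of 50 mM fed-state simulated intestinal fluid at room temperature. Final pH was measured the next day, then samples were filtered and quantified by HPLC against a five-dilution calibration.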

Rattus norvegicus [29] = experiment: Reduction in progression of body weight in diet-induced obesity Sprague-Dawley rat model at 10 mg/kg, po for 16 days; assay type: functional, organism-based; design: dose 10 mg/kg; in short: as §2
[30] = Selectivity for human CB1 receptor over sodium channel
Homo sapiens [31] = species: Homo sapiens; experiment: Selectivity for human CB1 receptor over human NK3 receptor
[32] = Selectivity for human CB1 receptor over BZD receptor
Homo sapiens [33] = species: Homo sapiens; experiment: Selectivity for human CB1 receptor over human LTD4 receptor
Homo sapiens [34] = species: Homo sapiens; experiment: Selectivity for human CB1 receptor over human vanilloid V2 receptor
Homo sapiens [35] = species: Homo sapiens; experiment: Selectivity for human CB1 receptor over human CB2 receptor
[36] = Selectivity for human CB1 receptor over Kv channel
[37] = Selectivity for human CB1 receptor over GABA transporter
Homo sapiens [38] = species: Homo sapiens; experiment: Selectivity for human CB1 receptor over human adrenergic beta-1 receptor
Homo sapiens [39] = species: Homo sapiens; experiment: Selectivity for human CB1 receptor over human AT1 receptor
[40] = Selectivity for human CB1 receptor over chloride channel
Homo sapiens [41] = species: Homo sapiens; experiment: Selectivity for human CB1 receptor over human MC4 receptor
Homo sapiens [42] = species: Homo sapiens; experiment: Selectivity for human CB1 receptor over human adenosine A1 receptor
Homo sapiens [43] = species: Homo sapiens; experiment: Selectivity for human CB1 receptor over human CCK1 receptor
[44] = Selectivity for human CB1 receptor over sigma receptor
Homo sapiens [45] = species: Homo sapiens; experiment: Selectivity for human CB1 receptor over human vanilloid V1a receptor
[46] = Selectivity for human CB1 receptor over P2Y receptor
Homo sapiens [47] = species: Homo sapiens; experiment: Selectivity for human CB1 receptor over human adenosine A3 receptor
Homo sapiens [48] = species: Homo sapiens; experiment: Selectivity for human CB1 receptor over human ORL1 receptor
Cannabinoid receptor 1 = Cannabinoid receptor 1 (Homo sapiens, UniProt P21554); experiment: Activity at human CB1R expressed in HEK293 cells assessed as intracellular cAMP level; assay type: functional, cell-based
Rattus norvegicus [49] = experiment: Reduction in body fat in po dosed diet-induced obesity Sprague-Dawley rat model; assay type: functional, organism-based
In short: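 Sprague-Dawley rats fed HFD from 3 weeks of age for 10 weeks; high responders (body weight exceeding chow controls by >2 SD) grouped n = 9. After 3 days gavage adaptation, daily oral dosing at 5:00 p.m. for 2 weeks in 7.5% gelatine/0.62% NaCl in water, 2 mL/kg. Fat and lean mass by MRI before and at end of treatment.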

Homo sapiens [50] = species: Homo sapiens; experiment: Selectivity for human CB1 receptor over human NK2 receptor
[51] = Selectivity for human CB1 receptor over NMDA receptor
Homo sapiens [52] = species: Homo sapiens; experiment: Selectivity for human CB1 receptor over human dopamine D3 receptor
[53] = Selectivity for human CB1 receptor over central imidazoline I2 receptor
[54] = Selectivity for human CB1 receptor over adrenergic alpha-2 receptor
[55] = Selectivity for human CB1 receptor over muscarinic receptor
[56] = Selectivity for human CB1 receptor over neuropeptide Y receptor
[57] = Selectivity for human CB1 receptor over L type calcium channel at verapamil site
[58] = Selectivity for human CB1 receptor over peripheral imidazoline I1 receptor
Liver microsomes [59] = experiment: Clearance in rat liver microsomes; assay type: ADME, Microsome; conditions: microsomes; in short: as §1
Rattus norvegicus [60] = experiment: Reduction in progression of body weight in diet-induced obesity Sprague-Dawley rat model at 1 mg/kg, po for 16 days; assay type: functional, organism-based; design: dose 1 mg/kg; in short: as §2
Homo sapiens [61] = species: Homo sapiens; experiment: Selectivity for human CB1 receptor over human estrogen receptor

Chain of Cannabinoid receptor 1 (P21554 whole entry): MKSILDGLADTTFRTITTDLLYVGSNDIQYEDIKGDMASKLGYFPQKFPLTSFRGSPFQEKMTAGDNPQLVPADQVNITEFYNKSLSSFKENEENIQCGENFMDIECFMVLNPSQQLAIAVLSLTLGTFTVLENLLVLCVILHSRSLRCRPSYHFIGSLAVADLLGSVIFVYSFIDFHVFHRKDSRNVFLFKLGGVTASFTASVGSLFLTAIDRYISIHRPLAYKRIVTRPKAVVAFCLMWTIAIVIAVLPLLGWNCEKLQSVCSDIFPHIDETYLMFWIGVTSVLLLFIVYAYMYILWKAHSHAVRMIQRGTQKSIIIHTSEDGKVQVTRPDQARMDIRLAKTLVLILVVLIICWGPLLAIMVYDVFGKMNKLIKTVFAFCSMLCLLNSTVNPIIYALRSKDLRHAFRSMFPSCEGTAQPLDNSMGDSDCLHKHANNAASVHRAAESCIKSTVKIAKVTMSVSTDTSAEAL

Q: For `O=C(c1cc2c(cc1F)O[C@](c1ccc(F)cc1)(c1ccc(Cl)cc1Cl)O2)N1CCOCC1`, which Selectivity ratio (Homo sapiens [1]) is on record?
A: 300

Q: What about the Selectivity ratio [2] of the same molecule?
A: 300

Q: And the Selectivity ratio [3]?
A: 300

Q: And the Selectivity ratio (Homo sapiens [4])?
A: 300

Q: What about the Selectivity ratio [5] of the same molecule?
A: 300

Q: What about the logD [6] of the same molecule?
A: > 4

Q: What about the Selectivity ratio [7] of the same molecule?
A: 300

Q: And the Selectivity ratio [8]?
A: 300

Q: What about the Selectivity ratio (Homo sapiens [9]) of the same molecule?
A: 300

Q: What about the Selectivity ratio [10] of the same molecule?
A: 300

Q: And the Selectivity ratio [11]?
A: 300

Q: What about the Papp A→B [12] of the same molecule?
A: 10.6 ×10⁻⁶ cm/s

Q: And the Selectivity ratio (Homo sapiens [13])?
A: 300

Q: What about the Selectivity ratio (Homo sapiens [14]) of the same molecule?
A: 300

Q: What about the Selectivity ratio [15] of the same molecule?
A: 300

Q: What about the Selectivity ratio [16] of the same molecule?
A: 300

Q: And the solubility [17]?
A: < 1 µg/mL

Q: What about the Selectivity ratio [18] of the same molecule?
A: 300

Q: What about the Selectivity ratio [19] of the same molecule?
A: 300

Q: And the Selectivity ratio [20]?
A: 300

Q: What about the clearance (Liver microsomes [21]) of the same molecule?
A: 11 µL/min/mg

Q: What about the Selectivity ratio [22] of the same molecule?
A: 300

Q: And the Selectivity ratio [23]?
A: 300

Q: And the Selectivity ratio [24]?
A: 300

Q: What about the Selectivity ratio (Homo sapiens [25]) of the same molecule?
A: 300

Q: What about the Selectivity ratio [26] of the same molecule?
A: 300

Q: And the Activity (Rattus norvegicus [27])?
A: Active

Q: What about the solubility [28] of the same molecule?
A: 445 µg/mL (≈ 904 µM)

Q: What about the Activity (Rattus norvegicus [29]) of the same molecule?
A: Active

Q: What about the Selectivity ratio [30] of the same molecule?
A: 300

Q: What about the Selectivity ratio (Homo sapiens [31]) of the same molecule?
A: 300

Q: And the Selectivity ratio [32]?
A: 300

Q: And the Selectivity ratio (Homo sapiens [33])?
A: 300

Q: What about the Selectivity ratio (Homo sapiens [34]) of the same molecule?
A: 300

Q: What about the Selectivity ratio (Homo sapiens [35]) of the same molecule?
A: > 1000

Q: What about the Selectivity ratio [36] of the same molecule?
A: 300

Q: What about the Selectivity ratio [37] of the same molecule?
A: 300

Q: What about the Selectivity ratio (Homo sapiens [38]) of the same molecule?
A: 300

Q: What about the Selectivity ratio (Homo sapiens [39]) of the same molecule?
A: 300

Q: What about the Selectivity ratio [40] of the same molecule?
A: 300

Q: And the Selectivity ratio (Homo sapiens [41])?
A: 300

Q: And the Selectivity ratio (Homo sapiens [42])?
A: 300

Q: And the Selectivity ratio (Homo sapiens [43])?
A: 300

Q: What about the Selectivity ratio [44] of the same molecule?
A: 300

Q: What about the Selectivity ratio (Homo sapiens [45]) of the same molecule?
A: 300

Q: And the Selectivity ratio [46]?
A: 300

Q: And the Selectivity ratio (Homo sapiens [47])?
A: 300

Q: And the Selectivity ratio (Homo sapiens [48])?
A: 300

Q: And the EC50 (Cannabinoid receptor 1)?
A: 8 nM

Q: And the Activity (Rattus norvegicus [49])?
A: Active

Q: What about the Selectivity ratio (Homo sapiens [50]) of the same molecule?
A: 300

Q: And the Selectivity ratio [51]?
A: 300

Q: And the Selectivity ratio (Homo sapiens [52])?
A: 300

Q: What about the Selectivity ratio [53] of the same molecule?
A: 300

Q: And the Selectivity ratio [54]?
A: 300

Q: What about the Selectivity ratio [55] of the same molecule?
A: 300

Q: And the Selectivity ratio [56]?
A: 300

Q: And the Selectivity ratio [57]?
A: 300

Q: What about the Selectivity ratio [58] of the same molecule?
A: 300

Q: What about the clearance (Liver microsomes [59]) of the same molecule?
A: 27 µL/min/mg

Q: What about the Activity (Rattus norvegicus [60]) of the same molecule?
A: Active

Q: What about the Selectivity ratio (Homo sapiens [61]) of the same molecule?
A: 300
